The values below come from ChEMBL document CHEMBL1122866, “3-Phenyl-1-indanamines. Potential antidepressant activity and potent inhibition of dopamine, norepinephrine, and serotonin uptake” (J Med Chem, 1985).

Several values for one entry are separate records, joined by “and”; a condition that tells them apart may be missing. Equal values may be shown once.

Chain of Sodium-dependent dopamine transporter (P23977 whole entry): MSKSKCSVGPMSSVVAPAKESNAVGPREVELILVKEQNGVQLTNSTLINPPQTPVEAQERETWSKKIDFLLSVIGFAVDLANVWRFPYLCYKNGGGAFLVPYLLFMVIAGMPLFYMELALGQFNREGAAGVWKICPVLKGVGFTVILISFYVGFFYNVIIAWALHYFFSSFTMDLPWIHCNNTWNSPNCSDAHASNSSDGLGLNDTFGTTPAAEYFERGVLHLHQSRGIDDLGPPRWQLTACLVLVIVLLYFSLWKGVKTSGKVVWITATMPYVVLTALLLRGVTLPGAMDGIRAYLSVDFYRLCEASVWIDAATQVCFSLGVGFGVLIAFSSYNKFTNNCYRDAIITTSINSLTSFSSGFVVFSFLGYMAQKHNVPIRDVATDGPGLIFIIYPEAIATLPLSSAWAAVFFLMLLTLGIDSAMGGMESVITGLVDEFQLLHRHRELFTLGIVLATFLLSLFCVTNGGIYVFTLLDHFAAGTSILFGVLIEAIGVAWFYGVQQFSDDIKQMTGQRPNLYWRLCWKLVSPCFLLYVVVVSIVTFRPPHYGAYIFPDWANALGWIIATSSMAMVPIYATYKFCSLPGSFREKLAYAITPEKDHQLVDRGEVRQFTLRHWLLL
Chain of Norepinephrine transporter (Q9WTR4 whole entry): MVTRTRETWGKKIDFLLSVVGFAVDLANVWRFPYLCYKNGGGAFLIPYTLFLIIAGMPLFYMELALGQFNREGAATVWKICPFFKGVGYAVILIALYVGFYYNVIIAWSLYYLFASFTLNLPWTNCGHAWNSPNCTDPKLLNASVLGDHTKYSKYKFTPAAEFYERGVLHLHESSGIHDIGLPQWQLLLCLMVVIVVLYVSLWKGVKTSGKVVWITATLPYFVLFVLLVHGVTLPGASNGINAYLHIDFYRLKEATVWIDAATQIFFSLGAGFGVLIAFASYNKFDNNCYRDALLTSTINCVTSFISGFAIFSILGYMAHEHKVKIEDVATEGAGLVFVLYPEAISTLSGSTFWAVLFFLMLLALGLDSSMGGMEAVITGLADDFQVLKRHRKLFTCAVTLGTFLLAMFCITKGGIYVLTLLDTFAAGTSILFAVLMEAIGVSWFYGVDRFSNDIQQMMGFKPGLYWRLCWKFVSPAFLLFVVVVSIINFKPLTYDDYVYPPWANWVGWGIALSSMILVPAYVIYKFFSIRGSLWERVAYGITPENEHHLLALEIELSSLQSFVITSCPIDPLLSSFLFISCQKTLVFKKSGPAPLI

The target of one experiment is Norepinephrine transporter (Rattus norvegicus, UniProt Q9WTR4). The experiment can be described thus: Inhibition of noradrenaline uptake in rat synaptosomal fraction. In kind it is functional. Summed up:
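Synaptosomal uptake of DA, NE or 5-HT measured. The IC50 is in nM and is the mean of at least two determinations, each using five test concentrations in triplicate.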
On to `CN(C)C1CC(c2ccc(Cl)c(Cl)c2)c2ccccc21.Cl` (stereo unspecified), for which inhibition was half-maximal at 2.4 nM (IC50).

A further experiment addresses Sodium-dependent dopamine transporter (Rattus norvegicus, UniProt P23977). Nature of the experiment: Inhibition of dopamine uptake in rat synaptosomal fraction. In kind it is functional.
On to `CN1CCN(C2CC(c3ccc(Cl)c(Cl)c3)c3ccccc32)CC1` (single isomer, unassigned; (+)-102) [listing 1 of 2 here], for which the 50% inhibitory concentration (IC50) (in general, the concentration that gives 50% inhibition) worked out at 1700 nM. In other words, the single-digit micromolar range.

In the case of `Clc1ccc(C2CC(N3CCCCC3)c3ccccc32)cc1Cl` (stereo in doubt; 99) [listing 1 of 2 here], the 50% inhibitory concentration (IC50) was 720 nM.

The species named for the next experiment is Mus musculus. The experiment can be described thus: Antagonistic activity against 5-HTP induced potentiation in mice. In kind it is functional. The gist of the method:
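Mice dosed intraperitoneally; the result is reported as the ED50 in μmol/kg with a range in parentheses. Test compounds are racemates of >95% isomeric purity by TLC.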
Regarding `CNC1CC(c2ccc(Cl)c(Cl)c2)c2ccc(F)cc21` (stereo in doubt; 76), the ED50 – broadly, the dose at which the effect has come halfway, by size or by number of responders – turned out to be 15 µmol/kg.

On to `CN(C)C1CC(c2ccc(F)cc2)c2ccc(F)cc21` (stereo unspecified), for which the median effective dose (ED50) was > 29 µmol/kg and 21 µmol/kg.

Regarding `CN1CCN(C2CC(c3ccc(Cl)c(Cl)c3)c3ccccc32)CC1` (stereo in doubt; 102), the ED50 was more than 89 µmol/kg.

`CNC1CC(c2ccc(F)c(F)c2)c2ccccc21` (stereo in doubt; 68): the ED50 turned out to be 63 µmol/kg.

For the compound `CCCNC1CC(c2ccc(Cl)c(Cl)c2)c2ccccc21` (stereo in doubt; 87), the ED50 amounted to 87 µmol/kg.

For `CN1Cc2c(N)cccc2C(c2ccccc2)C1` (stereo unspecified), the ED50 is more than 56 µmol/kg.

As to `CNC1CC(c2ccc(F)c(Cl)c2)c2ccccc21` (stereo in doubt; 70), the ED50 turned out to be 30 µmol/kg.

Take `CN(C)C1CC(c2ccc(Cl)c(Cl)c2)c2ccccc21` (stereo unspecified): the 50% effective dose (ED50) is 5 µmol/kg and 10 µmol/kg.

In the case of `CN(C)C1CC(c2cccc(Cl)c2)c2ccccc21` (stereo in doubt; 67), the median effective dose (ED50) was 78 µmol/kg.

Take `CN(C)C1CC(c2ccc(F)cc2)c2ccccc21` (stereo in doubt; 61): the ED50 was 25 µmol/kg.

Turning to `CNC1CC(c2ccc(F)cc2)c2ccccc21` (stereo in doubt; 32), the ED50 was more than 144 µmol/kg.

With `CCN(CC)C1CC(c2ccc(Cl)c(Cl)c2)c2ccccc21` (stereo in doubt; 85), the ED50 worked out at 19 µmol/kg.

Turning to `CN1CCN(C2CC(c3ccc(Cl)c(Cl)c3)c3ccccc32)CC1` (single isomer, unassigned; (+)-101), the ED50 is more than 91 µmol/kg.

Consider `CNC1CC(c2ccc(Cl)cc2Cl)c2ccccc21` (stereo in doubt; 48), for which the ED50 came out at 67 µmol/kg.

In the case of `CN(C)C1CC(c2ccc(Cl)cc2Cl)c2ccccc21` (stereo in doubt; 49), the 50% effective dose (ED50) was determined as 19 µmol/kg.

`CN(C)C1CC(c2ccc(F)cc2)c2ccc(C(F)(F)F)cc21` (stereo in doubt; 57): the ED50 is 123 µmol/kg.

Take `CN(C)C1CC(c2ccc(F)c(Cl)c2)c2ccccc21` (stereo in doubt; 44): the 50% effective dose (ED50) was 37 µmol/kg.

For `CN(C)C1CC(c2ccccc2)c2ccccc21` (stereo in doubt; 31), the ED50 was more than 35 µmol/kg.

In the case of `Clc1ccc(C2CC(N3CCCC3)c3ccccc32)cc1Cl` (stereo in doubt; 98), the median effective dose (ED50) was 161 µmol/kg.

For `Clc1ccc(C2CC(NCc3ccccc3)c3ccccc32)cc1Cl` (stereo in doubt; 94), the median effective dose (ED50) was determined as 207 µmol/kg.

For the compound `CN(C)C1CC(c2ccc(Br)cc2)c2ccccc21` (stereo in doubt; 65), the 50% effective dose (ED50) was 12 µmol/kg.

`CNC1CC(c2ccc(Br)cc2)c2ccccc21` (stereo in doubt; 64): the ED50 is 6.6 µmol/kg.

Consider `CNC1CC(c2ccc(F)cc2)c2ccccc21` (stereo in doubt; 60), for which the median effective dose (ED50) amounted to 72 µmol/kg.

Take `CCCNC1CC(c2ccc(Cl)c(Cl)c2)c2ccccc21` (stereo in doubt; 88): the ED50 was more than 112 µmol/kg.

`CN1CCN(C2CC(c3ccc(Cl)c(Cl)c3)c3ccccc32)CC1` (stereo in doubt; (-)-102): the ED50 is more than 89 µmol/kg.

With `CNC1CC(c2ccc(Cl)cc2)c2ccccc21` (stereo unspecified), the 50% effective dose (ED50) was 34 µmol/kg and 22 µmol/kg.

With `Clc1ccc(C2CC(N3CCCC3)c3ccccc32)cc1Cl` (stereo in doubt; 97), the 50% effective dose (ED50) was more than 108 µmol/kg.

With `CN(C)C1CC(c2ccc(Br)cc2)c2ccccc21` (stereo in doubt; 37), the ED50 is 8.4 µmol/kg.

With `CNC1CC(c2ccc(Br)cc2)c2ccccc21` (stereo in doubt; 36), the ED50 came to 8.8 µmol/kg.

On to `CNC1CC(c2ccc(F)c(Cl)c2)c2ccccc21` (stereo in doubt; 43), for which the ED50 is 47 µmol/kg.

`CNC1CC(c2ccc(F)c(F)c2)c2ccccc21` (stereo in doubt; 41): the ED50 came to 22 µmol/kg.

In the case of `CN(C)C1CC(c2ccc(F)cc2)c2ccc(C(F)(F)F)cc21` (stereo in doubt; 82), the median effective dose (ED50) amounted to 101 µmol/kg.

On to `CCN(CC)C1CC(c2ccc(Cl)c(Cl)c2)c2ccccc21` (stereo in doubt; 86), for which the median effective dose (ED50) was 204 µmol/kg.

For the compound `CN(C)C1CC(c2cccc(Cl)c2)c2ccccc21` (stereo in doubt; 40), the ED50 was 43 µmol/kg.

`CN(C)C1CC(c2ccc(Cl)cc2)c2ccccc21` (stereo in doubt; 63): the ED50 was 14 µmol/kg.

In the case of `CN(C)C1CC(c2ccc(F)c(Cl)c2)c2ccccc21` (stereo in doubt; 71), the ED50 is 51 µmol/kg.

For the compound `CCNC1CC(c2ccc(Cl)c(Cl)c2)c2ccccc21` (stereo in doubt; 83), the ED50 amounted to 26 µmol/kg.

`CN1CCN(C2CC(c3ccc(Cl)c(Cl)c3)c3ccccc32)CC1` (single isomer, unassigned; (-)): the median effective dose (ED50) is more than 92 µmol/kg.

`CN(C)C1CC(c2ccc(Cl)c(Cl)c2)c2ccc(F)cc21` (stereo in doubt; 77): the ED50 was found to be 29 µmol/kg.

In the case of `CCNC1CC(c2ccc(Cl)c(Cl)c2)c2ccccc21` (stereo in doubt; 84), the ED50 was found to be 26 µmol/kg.

As to `Clc1ccc(C2CC(N3CCCCC3)c3ccccc32)cc1Cl` (stereo in doubt; 100), the ED50 was more than 209 µmol/kg.

As for `CNC1CC(c2ccc(Cl)c(Cl)c2)c2ccc(O)cc21` (stereo in doubt; 54), the ED50 was more than 128 µmol/kg.

As for `CN(C)C1CC(c2ccc(Cl)cc2)c2ccccc21` (stereo in doubt; 35), the ED50 turned out to be 48 µmol/kg.

Turning to `Clc1ccc(C2CC(NCCc3ccccc3)c3ccccc32)cc1Cl` (stereo unspecified), the ED50 was > 85 µmol/kg and 142 µmol/kg.

In the case of `CCCN(CCC)C1CC(c2ccc(Cl)c(Cl)c2)c2ccccc21` (stereo in doubt; 89), the median effective dose (ED50) is more than 100 µmol/kg.

On to `CNC1CC(c2cccc(Cl)c2)c2ccccc21` (stereo in doubt; 66), for which the median effective dose (ED50) came to 124 µmol/kg.

In the case of `CN(C)C1CC(c2ccc(Cl)c(Cl)c2)c2ccc(F)cc21` (stereo in doubt; 51), the ED50 came out at 20 µmol/kg.

For `CN(C)C1CC(c2ccc(F)cc2)c2ccccc21` (stereo in doubt; 33), the ED50 is 45 µmol/kg.

Consider `CN(C)C1CC(c2ccc(F)c(F)c2)c2ccccc21` (stereo unspecified), for which the 50% effective dose (ED50) was 73 µmol/kg and 42 µmol/kg.

In the case of `CNC1CC(c2cccc(Cl)c2)c2ccccc21` (stereo in doubt; 39), the ED50 was 92 µmol/kg.

Turning to `CN(C)C1CC(c2ccccc2)c2ccccc21` (stereo in doubt; 59), the 50% effective dose (ED50) was more than 36 µmol/kg.

For the compound `CN(C)C1CC(c2ccc(Cl)cc2Cl)c2ccccc21` (stereo in doubt; 75), the ED50 was 19 µmol/kg.

`CN1CCN(C2CC(c3ccc(Cl)c(Cl)c3)c3ccccc32)CC1` (single isomer, unassigned; (+)-102) [listing 2 of 2 here]: the ED50 was more than 89 µmol/kg.

On to `CNC1CC(c2ccc(Cl)c(Cl)c2)c2ccc(F)cc21` (stereo in doubt; 50), for which the 50% effective dose (ED50) turned out to be 27 µmol/kg.

On to `CNC1CC(c2ccc(Cl)cc2Cl)c2ccccc21` (stereo in doubt; 74), for which the ED50 is 71 µmol/kg.

For `Clc1ccc(C2CC(NCc3ccccc3)c3ccccc32)cc1Cl` (stereo in doubt; 93), the median effective dose (ED50) was determined as 47 µmol/kg.

As for `CCCN(CCC)C1CC(c2ccc(Cl)c(Cl)c2)c2ccccc21` (stereo in doubt; 90), the ED50 is more than 100 µmol/kg.

Regarding `Clc1ccc(C2CC(N3CCCCC3)c3ccccc32)cc1Cl` (stereo in doubt; 99) [listing 2 of 2 here], the ED50 is more than 209 µmol/kg.
